Laboratory results taken from ChEMBL document CHEMBL4311940, “Design, Synthesis, and Biological Evaluation of 4-Methyl Quinazoline Derivatives as Anticancer Agents Simultaneously Targeting Phosphoinositide 3-Kinases and Histone Deacetylases” (J Med Chem, 2019).
Calls of active or inactive are those of the source. The calls are words filed in the database; no cut-off is given here.

Assays:
[1] = Toxicity in athymic nude BALB/c mouse xenografted with human HCT116 cells assessed as reduction in body weight at 100 to 150 mpk, po measured 2 times every week; type: organism-based; conditions: in vivo
[2] = organism: Homo sapiens; test: Inhibition of PI3K in human HCT116 cells assessed as reduction in AKT phosphorylation at T308 residue at 0.5 to 5 uM after 16 hrs by Western blot analysis; type: cell-based
Summary of the method: (§1)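 Immunoblot of HCT116 lysates (RIPA). 40 μg protein per lane on 10−12% SDS-PAGE, transferred to nitrocellulose, blocked 0.5 h in 5% milk/TBST. Primary antibodies 1:1000 overnight at 4 °C, secondary 1:1000 for 1 h, bands visualized by enhanced ECL.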

[3] = target: Dual specificity tyrosine-phosphorylation-regulated kinase 1B (Homo sapiens) (UniProt Q9Y463); test: Binding affinity to wild-type human full length DYRK1B (M1 to S629 residues) expressed in bacterial expression system assessed as residual binding level at 1 uM by Kinomescan method relative to control
Sequence of Dual specificity tyrosine-phosphorylation-regulated kinase 1B (Homo sapiens) (Q9Y463 whole entry, looked up, the tested form may be a part): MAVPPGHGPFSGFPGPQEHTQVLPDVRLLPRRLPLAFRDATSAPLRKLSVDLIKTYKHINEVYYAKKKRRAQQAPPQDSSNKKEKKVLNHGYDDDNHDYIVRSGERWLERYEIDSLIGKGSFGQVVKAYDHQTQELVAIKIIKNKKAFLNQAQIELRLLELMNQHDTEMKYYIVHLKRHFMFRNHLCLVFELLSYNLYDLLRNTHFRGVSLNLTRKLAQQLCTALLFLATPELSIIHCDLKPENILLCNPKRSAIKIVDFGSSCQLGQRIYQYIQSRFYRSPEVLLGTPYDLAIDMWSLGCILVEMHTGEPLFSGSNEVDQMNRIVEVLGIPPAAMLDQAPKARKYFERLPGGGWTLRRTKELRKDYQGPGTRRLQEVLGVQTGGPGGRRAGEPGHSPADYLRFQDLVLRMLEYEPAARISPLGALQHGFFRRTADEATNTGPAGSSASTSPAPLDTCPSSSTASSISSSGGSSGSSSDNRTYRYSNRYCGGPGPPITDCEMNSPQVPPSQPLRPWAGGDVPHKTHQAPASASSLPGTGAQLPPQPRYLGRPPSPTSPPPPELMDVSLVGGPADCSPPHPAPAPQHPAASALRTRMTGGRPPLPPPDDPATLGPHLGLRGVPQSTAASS
Summary of the method: (§2)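 Kinomescan binding screen at 1 μM across 97 kinases.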

[4] = Drug level in tumor of human HGC27 cells xenografted in BALB/c mouse at 30 mg/kg, ip measured 0.5 hrs post last dose; type: ADME, organism-based, Neoplasm; conditions: read-out: Drug uptake
Summary of the method: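 HGC-27 xenografted nude mice dosed po (0.5% cmc/Tween 80) or ip (saline); at end of treatment, 0.5 h after final dose, plasma and tumor tissue collected and compound concentration measured (ng/mL plasma, ng/g tumor).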

[5] = system: Mus musculus; test: In vivo inhibition of HDAC in tumor of human HCT116 cells xenografted in athymic nude BALB/c mouse assessed as increase in acetylated histone-H3 expression by DAB staining based immunohistochemistry method; type: functional, organism-based
Summary of the method: (§3)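 HCT116 xenograft tumors from treated and vehicle mice stained immunohistochemically for Ki67, acetyl-H3 and p-AKT(S473) (200×); integrated optical density quantified; mean ± SEM, n = 5−7, one-way ANOVA versus vehicle.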

[6] = system: Mus musculus; test: In vivo inhibition of PI3K in tumor of human HCT116 cells xenografted in athymic nude BALB/c mouse assessed as reduction in phosphorylated AKT expression at S473 residue by DAB staining based immunohistochemistry method; type: functional, organism-based; summary of the method: as §3
[7] = system: HCT-116; test: Antitumor activity against human HCT116 cells xenografted in po dosed athymic nude BALB/c mouse assessed as tumor growth inhibition measured 2 times every week; type: functional, organism-based
Summary of the method: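 Female BALB/c-nu/nu mice, 6–8 weeks, given 2 × 10^6 HCT116 cells in 0.2 mL saline s.c. right flank; randomized at 100–200 mm3. Daily oral dosing in 0.5% cmc with Tween 80; vehicle controls.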

[8] = organism: Homo sapiens; test: Inhibition of HDAC/PI3K in human HCT116 cells assessed as increase in cleaved caspase-3 level at 0.5 to 5 uM after 16 hrs by Western blot analysis; type: cell-based; summary of the method: as §1
[9] = target: Phosphatidylinositol 4-phosphate 3-kinase C2 domain-containing subunit beta (Homo sapiens) (UniProt O00750); test: Binding affinity to wild-type human […] length PIK3C2B (M1 to L1634 residues) expressed in mammalian expression system assessed as residual binding level at 1 uM by Kinomescan method relative to control; summary of the method: as §2
Sequence of Phosphatidylinositol 4-phosphate 3-kinase C2 domain-containing subunit beta (Homo sapiens) (O00750 whole entry, the tested form may be a part): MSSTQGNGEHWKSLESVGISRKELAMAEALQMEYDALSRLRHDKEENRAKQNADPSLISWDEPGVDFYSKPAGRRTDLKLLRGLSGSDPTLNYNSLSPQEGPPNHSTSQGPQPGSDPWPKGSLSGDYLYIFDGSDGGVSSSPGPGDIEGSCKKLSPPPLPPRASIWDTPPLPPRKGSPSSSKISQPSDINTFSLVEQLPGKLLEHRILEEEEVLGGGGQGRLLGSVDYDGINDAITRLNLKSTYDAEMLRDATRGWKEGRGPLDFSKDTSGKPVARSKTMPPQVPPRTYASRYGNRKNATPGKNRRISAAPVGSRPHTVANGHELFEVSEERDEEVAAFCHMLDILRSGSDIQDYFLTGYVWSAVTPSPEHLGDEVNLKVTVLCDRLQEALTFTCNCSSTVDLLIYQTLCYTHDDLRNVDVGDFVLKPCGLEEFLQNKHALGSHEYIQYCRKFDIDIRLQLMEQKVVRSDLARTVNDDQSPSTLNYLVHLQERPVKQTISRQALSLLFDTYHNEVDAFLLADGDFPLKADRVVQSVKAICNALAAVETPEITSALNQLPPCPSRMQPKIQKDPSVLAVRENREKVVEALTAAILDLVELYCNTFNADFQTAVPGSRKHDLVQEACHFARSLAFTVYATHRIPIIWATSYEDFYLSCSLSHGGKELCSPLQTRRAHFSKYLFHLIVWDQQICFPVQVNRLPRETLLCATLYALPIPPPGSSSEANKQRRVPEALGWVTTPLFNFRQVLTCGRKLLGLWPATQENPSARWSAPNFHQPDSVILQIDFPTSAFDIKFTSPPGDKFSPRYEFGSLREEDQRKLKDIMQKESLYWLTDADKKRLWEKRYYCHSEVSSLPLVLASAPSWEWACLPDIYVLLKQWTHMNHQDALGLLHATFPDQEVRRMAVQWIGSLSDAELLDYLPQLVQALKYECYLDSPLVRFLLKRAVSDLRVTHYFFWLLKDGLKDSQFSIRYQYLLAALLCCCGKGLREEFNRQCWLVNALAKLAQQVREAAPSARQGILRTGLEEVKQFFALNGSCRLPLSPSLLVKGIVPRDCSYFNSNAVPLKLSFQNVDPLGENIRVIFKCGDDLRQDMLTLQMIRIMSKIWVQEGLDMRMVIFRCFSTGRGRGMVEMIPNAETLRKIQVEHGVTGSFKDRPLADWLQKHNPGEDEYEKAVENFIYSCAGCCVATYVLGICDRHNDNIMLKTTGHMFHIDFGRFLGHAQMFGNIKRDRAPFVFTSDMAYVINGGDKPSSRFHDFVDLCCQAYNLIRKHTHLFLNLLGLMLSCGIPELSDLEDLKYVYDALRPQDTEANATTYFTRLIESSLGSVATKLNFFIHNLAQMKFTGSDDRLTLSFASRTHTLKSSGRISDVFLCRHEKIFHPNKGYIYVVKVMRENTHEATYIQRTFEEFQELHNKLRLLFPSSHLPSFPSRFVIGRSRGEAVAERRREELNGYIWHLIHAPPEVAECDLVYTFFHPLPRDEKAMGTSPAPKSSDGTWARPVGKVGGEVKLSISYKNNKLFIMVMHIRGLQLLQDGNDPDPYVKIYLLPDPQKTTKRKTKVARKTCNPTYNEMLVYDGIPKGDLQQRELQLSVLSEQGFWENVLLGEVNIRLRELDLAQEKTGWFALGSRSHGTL

[10] = organism: Homo sapiens; test: Selectivity ratio, ratio of IC50 for recombinant human PI3Kalpha to recombinant human His-tagged PIK3CD/PIK3R1 expressed in baculovirus expression system

Compound	Activity [1]	inhibition [2]	Activity [3]	concentration at 0.5 h [4]	inhibition [5]	inhibition [6]	Activity [7]	inhibition [8]	Activity [9]	Ratio IC50 [10]
COc1ncc(-c2cc(OCCCCCCC(=O)NO)c3ncnc(C)c3c2)cc1F	Toxic	Active	29%	370 ng/g	Dose-dependent effect	Dose-dependent effect	Dose-dependent effect	Active	27%	
COc1ccc(-c2cc(OCCN(C)c3ncc(C(=O)NO)cn3)c3ncnc(C)c3c2)cn1										> 5
